We go through 25 compounds from ChEMBL document CHEMBL4732095, “Novel naphthylamide derivatives as dual-target antifungal inhibitors: Design, synthesis and biological evaluation” (Eur J Med Chem, 2021).

Active and inactive are the calls of the source. No cut-off for these calls is given here. A value given as a limit tells only on which side of the number the result lay.

The test system of assay [1] is Candida albicans. Description: Antifungal activity against Candida albicans ATCC 10231 assessed as inhibition of microbial growth by NCCLS protocol based method. The assay is classed as functional. The procedure, abridged: (§1)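 Broth MIC50 determined following NCCLS guidelines in Sabouraud medium, with fungal suspension in 24-well format. Compound tested at 0.0625, 0.125, 0.5, 1, 2, 4, 8 and 16 μg/mL. Plates cultured statically at 35 °C. MIC50 is the lowest concentration giving 50% growth inhibition. Naftifine and fluconazole served as positive controls.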

The test system of another assay is Nakaseomyces glabratus. As to the kind of experiment: Antifungal activity against Candida glabrata ATCC 0001 assessed as inhibition of microbial growth by NCCLS protocol based method. It counts as functional. The procedure, abridged: as §1
The subject of the next assay is Aspergillus fumigatus. Description: Antifungal activity against Aspergillus fumigatus KM8001 assessed as inhibition of microbial growth by NCCLS protocol based method. The assay is classed as functional. The procedure, abridged:
as §1

For a further assay, the system named is Pichia kudriavzevii. As to the kind of experiment: Antifungal activity against Candida krusei ATCC 6258 assessed as inhibition of microbial growth by NCCLS protocol based method. It counts as functional. The procedure, abridged: as §1
The next assay has as its system Candida tropicalis. As to the kind of experiment: Antifungal activity against Candida tropicalis ATCC 1369 assessed as inhibition of microbial growth by NCCLS protocol based method. The assay is classed as functional. Summed up:
as §1

The subject of assay [2] is Candida albicans. Description: Antifungal activity against fluconazole-resistant Candida albicans 901 assessed as inhibition of microbial growth by NCCLS protocol based method. It counts as functional.
Assay [3] has as its system Candida albicans. Description: Antifungal activity against fluconazole-resistant Candida albicans 904 assessed as inhibition of microbial growth by NCCLS protocol based method. It counts as functional.
Assay [4] concerns Candida albicans. Description: Antifungal activity against fluconazole-resistant Candida albicans CaR assessed as inhibition of microbial growth by NCCLS protocol based method. It counts as functional.
For assay [5], the system named is Candida albicans. Description: Antifungal activity against fluconazole-resistant Candida albicans 17# assessed as inhibition of microbial growth by NCCLS protocol based method. The assay is classed as functional.
A short description of assay [6]: Inhibition of Candida albicans ATCC SC5314 SE incubated for 30 mins by spectrophotometric method. The procedure, abridged:
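Enzymes (SE, CYP51) extracted from C. albicans SC5314 using kits. 50 µg enzyme incubated with varying compound concentrations for 30 min at 37 °C in Tris pH 7.4, KCl, MgCl2, 2 mM NADPH, with squalene or eburicol as substrate. Reaction stopped with acetonitrile and centrifuged. Eburicol consumption (CYP51) read by HPLC. Squalene, after sulfuric acid/formaldehyde derivatization, read at 400 nm (SE). IC50 reported.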

Assay [7] concerns Candida albicans. Description: Antifungal activity against Candida albicans ATCC SC5314 assessed as induction of cell fracture at 10 nM/mL by polarizing microscopy. It counts as functional, organism-based. As to conditions: dose 10.0 nmol/ml. The procedure, abridged:
(§2)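 C. albicans ATCC SC5314 observed by polarizing microscopy over treatment time. Untreated, fluconazole- and naftifine-treated control groups were included. Cell density, dividing cells and cell fracture were assessed, with cell counts taken per field.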

The test system of assay [8] is Candida albicans. Description: Antifungal activity against Candida albicans ATCC SC5314 assessed as decrease in fungal cell density at 10 nM/mL by polarizing microscopy. The assay is classed as functional, organism-based. To be noted: dose 10.0 nmol/ml. Summed up:
as §2

Assay [9] relates to Candida albicans. Description: Antifungal activity against Candida albicans ATCC SC5314 assessed as reduction in cell division at 10 nM/mL by polarizing microscopy. The assay is classed as functional, organism-based. To be noted: dose 10.0 nmol/ml. The procedure, abridged:
as §2

The test system of assay [10] is Candida albicans. Description: Antifungal activity against fluconazole-resistant Candida albicans 632 assessed as inhibition of microbial growth by NCCLS protocol based method. It counts as functional.

On to `O=C(NC(Cn1ccnc1)C(=O)NCc1ccncc1)c1cccc2ccccc12` (centres undefined), for which the MIC50 (commonly an inhibitory concentration at the 50% level, which refers to growth in some studies and to a panel of isolates in others) with Candida albicans [1] came out at 0.25 µg/mL; with Nakaseomyces glabratus, 0.5 µg/mL; in the assay with Aspergillus fumigatus, 8 µg/mL; with Pichia kudriavzevii, 0.5 µg/mL; in the assay with Candida tropicalis, 0.25 µg/mL.
For `CN(CC(=O)Nc1cccnc1)C(=O)c1cccc2ccccc12`, the MIC50 was 0.25 µg/mL in the assay on Candida albicans [1]; 0.25 µg/mL with Nakaseomyces glabratus; greater than 16 µg/mL in the assay on Aspergillus fumigatus; 0.5 µg/mL in the assay with Pichia kudriavzevii; 0.25 µg/mL with Candida tropicalis.
For the compound `Cc1ccc(NC(=O)C(Cn2ccnc2)NC(=O)c2cccc3ccccc23)cc1` (centres undefined), the MIC50 in the assay with Candida albicans [1] is 0.25 µg/mL; in the assay on Nakaseomyces glabratus it was 0.25 µg/mL; in the assay with Aspergillus fumigatus, greater than 16 µg/mL; in the assay with Pichia kudriavzevii it was 0.5 µg/mL; in the assay on Candida tropicalis it was 0.5 µg/mL.
On to `CN(CC(=O)Nc1ccncc1)C(=O)c1cccc2ccccc12`, for which the MIC50 in the assay with Candida albicans [1] is 0.5 µg/mL; in the assay on Nakaseomyces glabratus, 0.5 µg/mL; with Aspergillus fumigatus, 8 µg/mL; with Pichia kudriavzevii it was 0.5 µg/mL; with Candida tropicalis it was 1 µg/mL.
Turning to `O=C(NC(Cn1ccnc1)C(=O)NC1CCCC1)c1cccc2ccccc12` (centres undefined), the MIC50 with Candida albicans [1] is 0.5 µg/mL; in the assay on Nakaseomyces glabratus, 2 µg/mL; with Aspergillus fumigatus it was greater than 16 µg/mL; in the assay with Pichia kudriavzevii, 0.5 µg/mL; in the assay on Candida tropicalis, 0.5 µg/mL.
With `Cc1ccc(NC(=O)C(Cn2ccnc2)NC(=O)c2ccc3ccccc3c2)cc1` (centres undefined), the MIC50 in the assay with Candida albicans [1] is 0.125 µg/mL; in the assay with Nakaseomyces glabratus it was 0.25 µg/mL; in the assay with Aspergillus fumigatus, 8 µg/mL; in the assay with Pichia kudriavzevii, 0.25 µg/mL; in the assay with Candida tropicalis it was 0.25 µg/mL.
Take `O=C(CNC(=O)c1cccc2ccccc12)NC(Cn1ccnc1)C(=O)c1ccccc1` (centres undefined): the MIC50 with Candida albicans [1] is 0.25 µg/mL; in the assay on Nakaseomyces glabratus it was 0.25 µg/mL; with Aspergillus fumigatus, 8 µg/mL; in the assay on Pichia kudriavzevii, 0.5 µg/mL; in the assay on Candida tropicalis, 0.125 µg/mL.
Take `CN(CC(=O)NCc1ccncc1)C(=O)c1ccc2ccccc2c1`: the MIC50 was determined as 0.25 µg/mL in the assay with Candida albicans [1]; 2 µg/mL in the assay on Nakaseomyces glabratus; 8 µg/mL in the assay with Aspergillus fumigatus; 0.5 µg/mL with Pichia kudriavzevii; 1 µg/mL in the assay with Candida tropicalis.
Taken in the same sequence, the figures for `O=C(NC(Cn1ccnc1)C(=O)NCc1ccccc1)c1cccc2ccccc12` (centres undefined) were 0.5 µg/mL, 0.5 µg/mL, 8 µg/mL, 1 µg/mL and 0.25 µg/mL.
On the same counts, the results for `O=C(NC(Cn1ccnc1)C(=O)NC1CCCC1)c1ccc2ccccc2c1` (centres undefined) are 0.25 µg/mL, 0.25 µg/mL, 8 µg/mL, 1 µg/mL and 0.5 µg/mL.
On the same counts, the results for `CN(CC(=O)Nc1ccncc1)C(=O)c1ccc2ccccc2c1` are 0.25 µg/mL, 0.5 µg/mL, 8 µg/mL, 1 µg/mL and 0.25 µg/mL.
With `CC(C)C(NC(=O)c1ccc2ccccc2c1)C(=O)NC(Cn1ccnc1)C(=O)c1ccccc1` (centres undefined), the MIC50 in the assay on Candida albicans [1] was 0.5 µg/mL; in the assay with Nakaseomyces glabratus it was 1 µg/mL; in the assay on Aspergillus fumigatus, greater than 16 µg/mL; in the assay with Pichia kudriavzevii, 1 µg/mL; in the assay on Candida tropicalis, 0.5 µg/mL.
Take `CC(NC(=O)c1ccc2ccccc2c1)C(=O)NC(Cn1ccnc1)C(=O)c1ccccc1` (centres undefined): the MIC50 amounted to 0.25 µg/mL with Candida albicans [1]; 0.5 µg/mL in the assay on Nakaseomyces glabratus; 8 µg/mL in the assay on Aspergillus fumigatus; 0.25 µg/mL in the assay with Pichia kudriavzevii; 0.125 µg/mL in the assay with Candida tropicalis.
`CN(C/C=C/c1ccccc1)Cc1cccc2ccccc12` [NAFTIFINE]: the MIC50 in the assay with Candida albicans [2] was greater than 16 µg/mL; in the assay with Candida albicans [3], greater than 16 µg/mL; in the assay with Candida albicans [1], 0.5 µg/mL; in the assay with Candida albicans [4], greater than 16 µg/mL; with Candida albicans [5] it was greater than 16 µg/mL; in the assay on Nakaseomyces glabratus it was 0.25 µg/mL. In addition, the MIC50 in the assay with Aspergillus fumigatus is 8 µg/mL; in the assay on Pichia kudriavzevii it was 2 µg/mL; with Candida tropicalis it was 0.5 µg/mL; in the assay with Candida albicans [10], greater than 16 µg/mL. Moreover, the IC50 (commonly the concentration at which inhibition is half-maximal) in assay [6] came out at 284 nM. For the same compound, the outcome in the assay on Candida albicans [7], in the assay on Candida albicans [8] and in the assay with Candida albicans [9] was Active.
As for `CN(CC(=O)NCc1cccnc1)C(=O)c1ccc2ccccc2c1`, the MIC50 with Candida albicans [1] was 0.5 µg/mL; in the assay with Nakaseomyces glabratus it was 0.5 µg/mL; with Aspergillus fumigatus, greater than 16 µg/mL; in the assay with Pichia kudriavzevii, 0.25 µg/mL; in the assay with Candida tropicalis, 0.25 µg/mL.
In the case of `CN(CC(=O)NCc1ccncc1)C(=O)c1cccc2ccccc12`, the MIC50 in the assay with Candida albicans [1] was found to be 1 µg/mL; in the assay on Nakaseomyces glabratus, 1 µg/mL; in the assay on Aspergillus fumigatus, 8 µg/mL; in the assay on Pichia kudriavzevii it was 2 µg/mL; in the assay on Candida tropicalis, 0.5 µg/mL.
As to `CN(CC(=O)NC(Cn1ccnc1)C(=O)c1ccccc1)C(=O)c1cccc2ccccc12` (centres undefined), the MIC50 with Candida albicans [1] is 0.5 µg/mL; in the assay with Nakaseomyces glabratus, 0.25 µg/mL; with Aspergillus fumigatus, 8 µg/mL; in the assay with Pichia kudriavzevii it was 0.5 µg/mL; in the assay on Candida tropicalis, 0.25 µg/mL.
On to `CN(CC(=O)Nc1cccnc1)C(=O)c1ccc2ccccc2c1`, for which the MIC50 in the assay with Candida albicans [2] was greater than 16 µg/mL; with Candida albicans [3] it was greater than 16 µg/mL; in the assay on Candida albicans [1] it was 0.125 µg/mL; in the assay on Candida albicans [4], 4 µg/mL; with Candida albicans [5], 8 µg/mL; in the assay on Nakaseomyces glabratus, 0.25 µg/mL. Also, the MIC50 in the assay with Aspergillus fumigatus is 4 µg/mL; in the assay with Pichia kudriavzevii, 0.25 µg/mL; in the assay on Candida tropicalis, 0.125 µg/mL; with Candida albicans [10], greater than 16 µg/mL.
Regarding `CC(C)C(NC(=O)c1cccc2ccccc12)C(=O)NC(Cn1ccnc1)C(=O)c1ccccc1` (centres undefined), the MIC50 in the assay on Candida albicans [1] is 0.25 µg/mL; in the assay on Nakaseomyces glabratus, 0.5 µg/mL; in the assay on Aspergillus fumigatus, greater than 16 µg/mL; in the assay with Pichia kudriavzevii, 1 µg/mL; in the assay on Candida tropicalis, 0.5 µg/mL.
On to `CN(CC(=O)NC(Cn1ccnc1)C(=O)c1ccccc1)C(=O)c1ccc2ccccc2c1` (centres undefined), for which the MIC50 amounted to 0.125 µg/mL in the assay with Candida albicans [1]; 0.25 µg/mL in the assay on Nakaseomyces glabratus; 8 µg/mL in the assay on Aspergillus fumigatus; 0.25 µg/mL in the assay with Pichia kudriavzevii; 0.25 µg/mL in the assay with Candida tropicalis.
In the case of `O=C(CNC(=O)c1ccc2ccccc2c1)NC(Cn1ccnc1)C(=O)c1ccccc1` (centres undefined), the MIC50 in the assay on Candida albicans [1] was 0.25 µg/mL; in the assay on Nakaseomyces glabratus, 1 µg/mL; in the assay on Aspergillus fumigatus, greater than 16 µg/mL; with Pichia kudriavzevii, 0.5 µg/mL; with Candida tropicalis it was 0.25 µg/mL.
With `CN(CC(=O)NCc1cccnc1)C(=O)c1cccc2ccccc12`, the MIC50 was 0.5 µg/mL with Candida albicans [1]; 2 µg/mL with Nakaseomyces glabratus; greater than 16 µg/mL in the assay on Aspergillus fumigatus; 0.5 µg/mL with Pichia kudriavzevii; 0.25 µg/mL with Candida tropicalis.
Regarding `O=C(NC(Cn1ccnc1)C(=O)NC1CCCCC1)c1ccc2ccccc2c1` (centres undefined), the MIC50 was 0.5 µg/mL with Candida albicans [1]; 0.25 µg/mL in the assay on Nakaseomyces glabratus; greater than 16 µg/mL with Aspergillus fumigatus; 0.5 µg/mL in the assay on Pichia kudriavzevii; 0.5 µg/mL in the assay with Candida tropicalis.
Take `O=C(NC(Cn1ccnc1)C(=O)NCc1ccccc1)c1ccc2ccccc2c1` (centres undefined): the MIC50 with Candida albicans [1] was 0.5 µg/mL; in the assay with Nakaseomyces glabratus, 1 µg/mL; in the assay with Aspergillus fumigatus it was greater than 16 µg/mL; in the assay with Pichia kudriavzevii it was 1 µg/mL; in the assay with Candida tropicalis, 0.5 µg/mL.
As to `O=C(NC(Cn1ccnc1)C(=O)NC1CCCCC1)c1cccc2ccccc12` (centres undefined), the MIC50 was 0.5 µg/mL with Candida albicans [1]; 0.25 µg/mL in the assay with Nakaseomyces glabratus; greater than 16 µg/mL in the assay on Aspergillus fumigatus; 0.5 µg/mL in the assay with Pichia kudriavzevii; 1 µg/mL in the assay with Candida tropicalis.
